Here are results for 1 compound from ChEMBL document CHEMBL2434847, “Design, synthesis, and structure-activity relationships of novel 6,7-disubstituted-4-phenoxyquinoline derivatives as potential antitumor agents” (Eur J Med Chem, 2013).

The target of assay [1] is Vascular endothelial growth factor receptor 2 (Homo sapiens, UniProt P35968). In words: Inhibition of VEGFR2 (unknown origin) using poly (Glu, Tyr) (4:1) as substrate after 30 mins by spectrophotometric analysis.
Assay [2] concerns HT-29. In words: Cytotoxicity against human HT-29 cells after 72 hrs by MTT assay. As to conditions: HT-29, 72 h. In general terms: Tetrazolium assays rely on reduction of a dye to a coloured formazan, in cell work by metabolically active cells.
Assay [3] deals with Mast/stem cell growth factor receptor Kit (Homo sapiens, UniProt P10721). In words: Inhibition of c-KIT (unknown origin) using poly (Glu, Tyr) (4:1) as substrate after 30 mins by spectrophotometric analysis.
In assay [4] the test system is A549. In words: Cytotoxicity against human A549 cells after 72 hrs by MTT assay. It is filed as functional, cell-based. The note with it: A549, 72 h. The gist of the method:
(§1)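 Cells grown in MEM with 10% FBS; about 4 × 10³ cells per well, preincubated 24 h at 37 °C in 5% CO₂, then exposed to compound for 72 h. Each line tested three times; IC50 is mean of three determinations.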

In assay [5] the test system is MKN-45. In words: Cytotoxicity against human MKN45 cells after 72 hrs by MTT assay. As to conditions: MKN-45, 72 h.
The nature of assay [6]: Cytotoxicity against human H460 cells after 72 hrs by MTT assay. The note with it: NCI-H460, 72 h.
The target in assay [7] is Hepatocyte growth factor receptor (Homo sapiens, UniProt P08581). In words: Inhibition of c-MET (unknown origin) using poly (Glu, Tyr) (4:1) as substrate after 30 mins by spectrophotometric analysis.
For assay [8], the target named is T1, Receptor-type tyrosine-protein kinase FLT3 (Homo sapiens, UniProt P36888).
T1 sequence (P36888 whole entry): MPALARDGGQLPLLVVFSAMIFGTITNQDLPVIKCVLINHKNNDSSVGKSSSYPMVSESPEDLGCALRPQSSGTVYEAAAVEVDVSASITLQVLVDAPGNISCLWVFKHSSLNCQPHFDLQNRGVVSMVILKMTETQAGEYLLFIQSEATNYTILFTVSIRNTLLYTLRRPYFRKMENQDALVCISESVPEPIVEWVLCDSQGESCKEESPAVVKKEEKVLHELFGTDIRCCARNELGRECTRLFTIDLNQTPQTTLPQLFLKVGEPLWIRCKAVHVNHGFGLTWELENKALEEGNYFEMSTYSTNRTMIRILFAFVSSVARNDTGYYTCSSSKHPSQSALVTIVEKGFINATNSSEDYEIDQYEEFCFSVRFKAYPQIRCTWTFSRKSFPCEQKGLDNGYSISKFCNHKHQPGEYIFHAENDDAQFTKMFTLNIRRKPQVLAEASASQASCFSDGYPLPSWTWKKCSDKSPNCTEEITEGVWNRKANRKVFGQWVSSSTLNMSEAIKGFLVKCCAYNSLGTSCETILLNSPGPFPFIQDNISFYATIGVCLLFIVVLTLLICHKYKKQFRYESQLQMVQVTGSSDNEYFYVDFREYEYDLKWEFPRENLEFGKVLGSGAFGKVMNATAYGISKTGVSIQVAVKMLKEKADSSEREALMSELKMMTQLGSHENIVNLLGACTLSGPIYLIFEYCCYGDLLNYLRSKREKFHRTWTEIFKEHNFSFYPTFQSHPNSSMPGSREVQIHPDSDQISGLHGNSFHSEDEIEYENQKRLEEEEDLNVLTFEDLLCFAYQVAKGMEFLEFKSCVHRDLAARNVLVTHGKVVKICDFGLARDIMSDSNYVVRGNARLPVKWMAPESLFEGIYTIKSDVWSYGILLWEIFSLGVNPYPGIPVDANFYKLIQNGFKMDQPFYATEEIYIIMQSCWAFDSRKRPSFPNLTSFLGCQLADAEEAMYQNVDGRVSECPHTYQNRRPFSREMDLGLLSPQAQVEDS
In words: Inhibition of FLT3 (unknown origin) using poly (Glu, Tyr) (4:1) as substrate after 30 mins by spectrophotometric analysis.

In assay [9] the target is Epidermal growth factor receptor (Homo sapiens, UniProt P00533). In words: Inhibition of EGFR (unknown origin) using poly (Glu, Tyr) (4:1) as substrate after 30 mins by spectrophotometric analysis.
The subject of assay [10] is U-87 MG. In words: Ratio of foretinib IC50 to compound IC50 for human U87MG cells. The format is functional, U-87MG ATCC.
The nature of assay [11]: Cytotoxicity against human U87MG cells after 72 hrs by MTT assay. It is filed as functional, cell-based, U-87MG ATCC. As to conditions: U-87 MG. The essentials:
as §1

Assay [12] can be described thus: Ratio of foretinib IC50 to compound IC50 for human H460 cells. It is filed as functional.
Assay [13] has as its system HT-29. In words: Ratio of foretinib IC50 to compound IC50 for human HT-29 cells. The format is functional.
The target in assay [14] is Platelet-derived growth factor receptor beta (Homo sapiens, UniProt P09619). In words: Inhibition of PDGFRbeta (unknown origin) using poly (Glu, Tyr) (4:1) as substrate after 30 mins by spectrophotometric analysis.

The structures appear in SMILES notation.

Sequence of Hepatocyte growth factor receptor (P08581 whole entry): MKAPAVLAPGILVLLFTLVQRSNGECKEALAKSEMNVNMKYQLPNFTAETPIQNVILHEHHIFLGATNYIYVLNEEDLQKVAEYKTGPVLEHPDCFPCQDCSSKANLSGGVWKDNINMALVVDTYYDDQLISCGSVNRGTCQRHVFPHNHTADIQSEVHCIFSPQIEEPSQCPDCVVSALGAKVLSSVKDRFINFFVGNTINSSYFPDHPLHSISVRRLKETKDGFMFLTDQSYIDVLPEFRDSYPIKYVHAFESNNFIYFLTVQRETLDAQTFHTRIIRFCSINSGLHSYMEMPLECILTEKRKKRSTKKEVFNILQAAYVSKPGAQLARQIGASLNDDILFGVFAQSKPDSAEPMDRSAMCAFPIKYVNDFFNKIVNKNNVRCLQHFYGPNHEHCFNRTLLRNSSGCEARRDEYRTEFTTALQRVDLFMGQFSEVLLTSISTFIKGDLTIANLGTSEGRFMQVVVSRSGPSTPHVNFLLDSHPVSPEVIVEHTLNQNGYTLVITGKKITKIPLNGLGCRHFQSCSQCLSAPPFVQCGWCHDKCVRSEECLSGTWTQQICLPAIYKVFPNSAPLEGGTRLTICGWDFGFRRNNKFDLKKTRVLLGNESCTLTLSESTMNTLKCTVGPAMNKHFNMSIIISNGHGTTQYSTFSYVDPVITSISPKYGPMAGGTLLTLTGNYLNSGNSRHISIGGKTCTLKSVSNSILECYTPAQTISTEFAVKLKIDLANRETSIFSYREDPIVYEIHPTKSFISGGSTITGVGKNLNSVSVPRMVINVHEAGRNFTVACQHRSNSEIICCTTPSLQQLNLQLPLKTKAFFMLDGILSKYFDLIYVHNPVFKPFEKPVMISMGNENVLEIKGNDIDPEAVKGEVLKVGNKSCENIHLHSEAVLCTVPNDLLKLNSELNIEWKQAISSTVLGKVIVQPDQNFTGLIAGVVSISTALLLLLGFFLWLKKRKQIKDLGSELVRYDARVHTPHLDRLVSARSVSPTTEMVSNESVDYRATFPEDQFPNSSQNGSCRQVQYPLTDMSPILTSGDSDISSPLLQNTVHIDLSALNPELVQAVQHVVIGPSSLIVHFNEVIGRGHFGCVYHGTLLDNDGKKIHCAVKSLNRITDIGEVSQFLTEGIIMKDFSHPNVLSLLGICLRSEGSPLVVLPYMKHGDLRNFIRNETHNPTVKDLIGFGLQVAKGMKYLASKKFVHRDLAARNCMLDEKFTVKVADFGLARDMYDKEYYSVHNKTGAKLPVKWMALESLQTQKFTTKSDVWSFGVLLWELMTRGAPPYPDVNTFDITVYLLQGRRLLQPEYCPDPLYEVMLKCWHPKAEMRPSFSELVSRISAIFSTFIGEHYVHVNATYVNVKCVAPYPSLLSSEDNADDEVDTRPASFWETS
Sequence of Epidermal growth factor receptor (P00533 whole entry): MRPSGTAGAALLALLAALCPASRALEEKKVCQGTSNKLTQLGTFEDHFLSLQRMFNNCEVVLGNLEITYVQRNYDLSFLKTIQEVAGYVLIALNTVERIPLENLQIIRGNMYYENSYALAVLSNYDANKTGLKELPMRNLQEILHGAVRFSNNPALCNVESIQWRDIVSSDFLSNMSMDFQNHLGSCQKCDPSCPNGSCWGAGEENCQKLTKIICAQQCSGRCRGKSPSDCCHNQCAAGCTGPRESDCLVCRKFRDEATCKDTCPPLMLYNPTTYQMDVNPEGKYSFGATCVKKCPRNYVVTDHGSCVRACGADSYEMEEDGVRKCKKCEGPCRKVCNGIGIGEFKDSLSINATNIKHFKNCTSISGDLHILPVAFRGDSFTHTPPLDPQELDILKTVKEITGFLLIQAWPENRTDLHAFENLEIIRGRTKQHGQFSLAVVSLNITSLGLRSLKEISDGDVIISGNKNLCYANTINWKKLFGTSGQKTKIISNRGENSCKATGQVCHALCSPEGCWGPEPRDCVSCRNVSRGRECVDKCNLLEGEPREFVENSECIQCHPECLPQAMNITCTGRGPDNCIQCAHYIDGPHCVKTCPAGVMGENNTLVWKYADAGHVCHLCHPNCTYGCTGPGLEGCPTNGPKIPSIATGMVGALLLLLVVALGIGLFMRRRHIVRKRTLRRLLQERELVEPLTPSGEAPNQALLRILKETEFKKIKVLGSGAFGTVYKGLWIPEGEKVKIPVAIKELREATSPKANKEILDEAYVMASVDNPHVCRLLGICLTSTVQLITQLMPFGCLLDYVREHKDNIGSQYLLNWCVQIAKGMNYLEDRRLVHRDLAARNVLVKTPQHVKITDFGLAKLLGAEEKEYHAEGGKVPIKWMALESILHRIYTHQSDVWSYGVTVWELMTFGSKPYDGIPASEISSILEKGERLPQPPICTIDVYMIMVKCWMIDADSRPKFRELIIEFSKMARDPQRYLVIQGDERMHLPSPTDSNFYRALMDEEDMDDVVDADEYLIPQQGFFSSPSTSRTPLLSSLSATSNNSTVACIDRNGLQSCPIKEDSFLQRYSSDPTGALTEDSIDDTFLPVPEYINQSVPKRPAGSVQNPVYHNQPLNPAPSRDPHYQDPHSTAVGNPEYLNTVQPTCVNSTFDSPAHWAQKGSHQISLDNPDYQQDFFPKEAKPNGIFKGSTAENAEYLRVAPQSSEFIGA
Sequence of Platelet-derived growth factor receptor beta (P09619 whole entry): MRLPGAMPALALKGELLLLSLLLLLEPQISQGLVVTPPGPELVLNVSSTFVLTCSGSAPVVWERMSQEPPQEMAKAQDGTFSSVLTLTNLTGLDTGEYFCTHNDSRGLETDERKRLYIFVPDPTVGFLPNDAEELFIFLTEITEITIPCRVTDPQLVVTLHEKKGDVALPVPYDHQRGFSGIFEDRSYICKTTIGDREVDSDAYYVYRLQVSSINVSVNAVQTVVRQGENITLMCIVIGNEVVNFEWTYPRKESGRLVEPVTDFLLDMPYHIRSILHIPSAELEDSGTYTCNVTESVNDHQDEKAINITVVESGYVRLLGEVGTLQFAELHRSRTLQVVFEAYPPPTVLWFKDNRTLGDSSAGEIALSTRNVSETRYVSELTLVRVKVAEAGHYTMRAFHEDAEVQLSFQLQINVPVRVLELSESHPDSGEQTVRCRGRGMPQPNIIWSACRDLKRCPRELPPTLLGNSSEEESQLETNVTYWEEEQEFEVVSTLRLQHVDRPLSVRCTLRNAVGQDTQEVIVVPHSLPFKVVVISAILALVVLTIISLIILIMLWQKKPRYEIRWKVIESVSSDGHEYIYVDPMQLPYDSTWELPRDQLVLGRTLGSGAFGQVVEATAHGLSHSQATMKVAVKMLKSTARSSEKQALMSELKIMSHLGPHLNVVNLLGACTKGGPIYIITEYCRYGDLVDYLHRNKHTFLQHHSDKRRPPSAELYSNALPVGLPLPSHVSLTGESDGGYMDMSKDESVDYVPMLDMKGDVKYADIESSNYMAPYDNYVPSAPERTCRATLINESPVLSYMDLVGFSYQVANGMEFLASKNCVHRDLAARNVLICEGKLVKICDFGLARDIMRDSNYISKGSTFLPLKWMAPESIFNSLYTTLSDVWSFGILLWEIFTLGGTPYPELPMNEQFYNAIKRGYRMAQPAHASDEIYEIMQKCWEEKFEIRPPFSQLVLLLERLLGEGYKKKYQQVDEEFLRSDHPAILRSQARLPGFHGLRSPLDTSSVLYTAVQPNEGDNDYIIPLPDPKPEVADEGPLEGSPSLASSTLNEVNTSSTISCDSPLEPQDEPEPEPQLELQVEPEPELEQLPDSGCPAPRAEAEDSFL
Sequence of Vascular endothelial growth factor receptor 2 (P35968 whole entry): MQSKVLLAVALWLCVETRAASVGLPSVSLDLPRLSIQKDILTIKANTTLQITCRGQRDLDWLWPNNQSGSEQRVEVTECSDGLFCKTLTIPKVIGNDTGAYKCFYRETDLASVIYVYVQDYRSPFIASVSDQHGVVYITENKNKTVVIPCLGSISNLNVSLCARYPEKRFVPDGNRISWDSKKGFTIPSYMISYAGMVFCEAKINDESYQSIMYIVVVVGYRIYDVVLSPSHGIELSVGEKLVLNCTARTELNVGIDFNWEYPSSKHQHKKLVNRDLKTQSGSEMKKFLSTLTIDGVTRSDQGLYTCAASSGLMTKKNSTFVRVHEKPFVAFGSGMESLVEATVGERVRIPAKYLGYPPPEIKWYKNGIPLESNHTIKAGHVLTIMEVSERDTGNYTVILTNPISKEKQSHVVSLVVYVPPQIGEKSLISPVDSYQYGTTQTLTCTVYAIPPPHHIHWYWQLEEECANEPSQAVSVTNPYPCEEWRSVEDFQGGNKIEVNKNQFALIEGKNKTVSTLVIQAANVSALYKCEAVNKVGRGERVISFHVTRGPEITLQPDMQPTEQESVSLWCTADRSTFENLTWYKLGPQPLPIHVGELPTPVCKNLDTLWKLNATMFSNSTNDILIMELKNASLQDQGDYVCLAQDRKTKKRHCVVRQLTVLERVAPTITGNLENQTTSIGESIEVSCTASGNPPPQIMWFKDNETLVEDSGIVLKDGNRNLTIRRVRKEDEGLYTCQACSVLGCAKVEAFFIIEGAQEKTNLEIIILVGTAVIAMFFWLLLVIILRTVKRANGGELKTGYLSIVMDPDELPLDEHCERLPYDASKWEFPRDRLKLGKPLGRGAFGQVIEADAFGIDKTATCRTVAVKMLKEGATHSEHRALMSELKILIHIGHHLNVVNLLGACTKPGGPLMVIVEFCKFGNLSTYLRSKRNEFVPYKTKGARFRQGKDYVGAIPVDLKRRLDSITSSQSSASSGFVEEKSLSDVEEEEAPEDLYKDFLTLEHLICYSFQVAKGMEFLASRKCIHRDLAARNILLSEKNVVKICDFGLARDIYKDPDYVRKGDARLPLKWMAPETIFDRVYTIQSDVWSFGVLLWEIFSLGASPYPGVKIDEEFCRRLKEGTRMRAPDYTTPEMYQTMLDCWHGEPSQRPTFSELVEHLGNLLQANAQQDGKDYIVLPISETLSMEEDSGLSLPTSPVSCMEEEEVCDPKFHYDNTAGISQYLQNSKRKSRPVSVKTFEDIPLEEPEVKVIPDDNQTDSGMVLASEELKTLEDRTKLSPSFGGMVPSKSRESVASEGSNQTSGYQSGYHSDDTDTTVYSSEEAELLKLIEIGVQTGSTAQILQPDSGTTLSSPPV

A word on the IC50: it is the concentration that inhibits the measured activity by half. Higher therefore signals weaker potency. With `COc1cc2c(Oc3ccc(NC(=O)c4cc(-c5ccc(C)cc5)ccn4)cc3F)ccnc2cc1OCCCN1CCN(C)CC1`, the 50% inhibitory concentration (IC50) was determined as 532 nM in [1]; 26 nM in [2]; 450 nM in assay [3]; 100 nM in assay [4]; 73 nM in assay [5]; 37 nM in assay [6]. Besides, the IC50 in assay [7] was determined as 1.39 nM; in assay [8] it was 1.08 nM; in assay [9], 90 nM; in assay [11], 810 nM; in assay [14] it was 1.42 nM. The “Ratio IC50” value in assay [10] came out at 1.2; in [12] it was 5.8; in [13], 7.3.
